Sampled rows, rich in hits. Any-hit rate of the full collection: about 1.4%.
Efflux pump inh: inhibitors of Candida efflux pumps in yeast, primary screen, S. cerevisiae, Nile Red, multiplex. S. cerevisiae Candida pump triplex. inhibition, % at 10 µM. 330,000 tested, 0.44% active. AID 485275, 2010;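 active means plate passing quality check with inhibition over a set limit, or well fluorescence over plate mean plus 4 SD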;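 further: Nile Red retained in pooled yeast measured as flow cytometry median fluorescence; 0% = buffer negative control and 100% = Enniatin B positive control; higher means more Nile Red kept so more efflux inhibition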
HDAC3 inh: HDAC3 deacetylase inhibitors, primary screen, biochemical, fluorescence, cell-free homogeneous; Histone deacetylase 3 (Homo sapiens), O15379; recombinant HDAC3, fluorogenic peptide/trypsin coupled; inhibition, % at 8.3 µM; 320,000 tested, 0.15% active; AID 2718, 2010; in the data active means inhibition above about 26%, passing the limit was not always enough; inconclusive means no clear call, values can overlap the other calls
CR mimetic SO: reduction of superoxide in aged yeast, primary screen, HTS; S. cerevisiae aged cells, superoxide DHE fluorescence; hits give low values; superoxide response (% of plate mean), % at 10 µM; 330,000 tested, 0.18% active; AID 2690, 2010;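 active means superoxide response under a set limit, about three screen SD below normal, cut at about 65% in these data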;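 further: yeast aged for seven days with compound at 30 °C before DHE staining; 100% = average MFI of all compound-treated wells on the plate with controls excluded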
Tb MetRS inh: T. brucei MetRS inhibitors, primary screen, biochemical, luminescence | methionyl-tRNA synthetase (Trypanosoma brucei brucei) | purified T. brucei MetRS, ATP depletion, Kinase-Glo luminescence | inhibition, % at 11.9 µM | 360,000 tested, 0.4% active | AID 624268, 2012;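 active means inhibition above a per-plate cutoff of the control wells' mean inhibition plus 3 SD, cut at about 5.5% in these data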;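 further: 0% = DMSO wells median and 100% = median of wells with control inhibitor compound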
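assay system = parasite MetRS enzyme | timing = 15 min preincubation, 2 h reaction, all 25 °C | evaluation = percent inhibition relative to median high and low control wells | medium = HEPES buffer containing pyrophosphatase, BSA, spermine, DTT | compound = single dose, 11.9 µM final nominal, 0.9% final DMSO | detection = Kinase-Glo luminescence, ATP depletion format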
IDE inh: human IDE inhibitors in live cells, primary screen, fluorescence polarization, HEK cells, FAbetaB substrate; Insulin-degrading enzyme (Homo sapiens), P14735; 320,000 tested, 0.41% active; FAbetaB cleavage; inhibition, % at 5.59 µM;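 active means percent inhibition above the average of all tested compounds plus 3 SD, set per screening campaign, cut at about 16% in these data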;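 further: IDE supplied by intact live HEK cells; FP after avidin binding of uncleaved biotin substrate so inhibition keeps polarization high; 0% = DMSO wells and 100% = 60 µM reference IDE inhibitor Ii1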
Target sequence (P14735 whole entry, looked up): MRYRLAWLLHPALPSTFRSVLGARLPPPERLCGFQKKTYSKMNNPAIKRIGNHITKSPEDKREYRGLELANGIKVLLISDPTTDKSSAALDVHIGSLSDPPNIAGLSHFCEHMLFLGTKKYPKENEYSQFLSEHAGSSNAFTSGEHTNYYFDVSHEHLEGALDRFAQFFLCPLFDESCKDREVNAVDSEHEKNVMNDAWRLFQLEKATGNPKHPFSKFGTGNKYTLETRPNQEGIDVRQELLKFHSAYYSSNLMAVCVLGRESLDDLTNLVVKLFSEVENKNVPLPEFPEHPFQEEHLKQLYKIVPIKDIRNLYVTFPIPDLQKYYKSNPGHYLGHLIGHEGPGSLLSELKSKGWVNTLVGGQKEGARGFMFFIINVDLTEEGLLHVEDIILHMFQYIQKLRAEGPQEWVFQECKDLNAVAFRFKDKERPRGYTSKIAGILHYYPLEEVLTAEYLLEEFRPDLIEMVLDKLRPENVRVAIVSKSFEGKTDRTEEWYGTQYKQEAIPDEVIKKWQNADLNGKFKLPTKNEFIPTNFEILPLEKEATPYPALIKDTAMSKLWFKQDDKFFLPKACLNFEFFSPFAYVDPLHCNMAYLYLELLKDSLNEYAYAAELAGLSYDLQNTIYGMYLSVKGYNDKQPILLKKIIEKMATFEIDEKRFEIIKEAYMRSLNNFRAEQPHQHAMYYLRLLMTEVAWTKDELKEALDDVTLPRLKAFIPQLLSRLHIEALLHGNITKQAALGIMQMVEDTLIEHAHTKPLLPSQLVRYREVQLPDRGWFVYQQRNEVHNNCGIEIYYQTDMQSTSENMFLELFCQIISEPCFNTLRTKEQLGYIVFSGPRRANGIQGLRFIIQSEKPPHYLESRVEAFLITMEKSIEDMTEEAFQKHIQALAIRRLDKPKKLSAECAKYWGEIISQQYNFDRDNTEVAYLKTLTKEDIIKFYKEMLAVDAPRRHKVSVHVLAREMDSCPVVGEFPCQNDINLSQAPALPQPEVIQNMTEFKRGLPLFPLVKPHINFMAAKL
IDE act: human IDE activators in live cells, primary screen, fluorescence polarization, HEK cells, FAbeta-B substrate | Insulin-degrading enzyme (Homo sapiens), P14735 | FAbeta-B cleavage; 0% vehicle, 100% cell-free pure enzyme wells | activation, % at 5.96 µM | 340,000 tested, 0.073% active | AID 493087, 2011;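 active means activation above the mean of all tested compounds plus 3 SD, set per screening campaign, cut at about 17% in these data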
IDE inh confirm: human IDE inhibitors in live cells, confirmation, fluorescence polarization, HEK cells, FAbetaB substrate. shares compounds with IDE inh. FAbetaB cleavage. inhibition, % at 5.59 µM. 1,200 tested, 51% active. AID 435028, 2010;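 active means mean inhibition across triplicate wells above the cutoff set by the earlier primary insulin-degrading enzyme screen, cut at about 16% in these data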;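 further: 0% = DMSO wells and 100% = 60 µM reference IDE inhibitor Ii1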
HEK cytotox: cytotoxicity in HEK cells, cytotoxicity control for IDE inhibitor project, cell-based, luminescence; shares compounds with IDE inh; HEK293 cytotoxicity, ATP luminescence; inhibition, % at 5.59 µM; 1,200 tested, 28% active; AID 449730, 2010; in the data active means inhibition above about 22%;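 further: 0% = vehicle wells and 100% = reference cytotoxic drug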
TbMetRS confirm: T. brucei MetRS inhibitors, confirmation, biochemical, luminescence. shares compounds with Tb MetRS inh. T. brucei MetRS enzyme, luminescence (ATP depletion). inhibition, % at 11.9 µM. 1,400 tested, 93% active. AID 624412, 2012; in the data active means inhibition above about 7%
Jurkat tox: Jurkat T cell cytotoxicity, cytotoxicity control for T. brucei MetRS inhibitor project, luminescence, high throughput; 1,400 tested, 12% active; Jurkat cells viability, ATP luminescence; shares compounds with Tb MetRS inh; inhibition, % at 8.3 µM; AID 624413, 2012; in the data active means inhibition above about 15%;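 further: 0% = vehicle and 100% = reference inhibitor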
Tb MetRS inh FP: T. brucei MetRS inhibitors, orthogonal assay for T. brucei MetRS inhibitor project, biochemical, fluorescence polarization. shares compounds with Tb MetRS inh. purified T. brucei MetRS. inhibition, % at 11.9 µM. 1,400 tested, 44% active; in the data active means inhibition above about 17%;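 further: 0% = vehicle wells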
Starred values were filed as active, the others as inactive; ? = inconclusive; / = no result shown.

SMILES | Efflux pump inh | HDAC3 inh | CR mimetic SO | Tb MetRS inh | IDE inh | IDE act | IDE inh confirm | HEK cytotox | TbMetRS confirm | Jurkat tox | Tb MetRS inh FP
O=C(O)CN1C(=O)/C(=C\c2ccc(OC(=O)c3ccco3)cc2)SC1=S | 0 | ? | 90 | 8.8* | 35* | -53 | 160* | 6 | 27* | -5 | 15
COc1cc(C2C(C#N)=C(N)Oc3cc(N(C)C)ccc32)cc2c1OCO2 (stereo unspecified) | 1 | 2 | 102 | 19* | 19* | -20 | 15 | 67* | 2 | 82* | 7
Fc1ccc2[nH]c3c(N4CCc5ccccc5C4)ncnc3c2c1 | 0 | / | 95 | 58* | 29* | / | 12 | 77* | 14* | 50* | 13
NC(=O)Oc1cccc(OC(N)=O)c1 | 0 | 1 | 99 | 1 | 5 | 2 | / | / | / | / | /
C1=C(CCNc2ncnc3c2[nH]c2ccccc23)CCCC1 | 0 | 3 | 96 | 79* | 35* | -35 | 13 | 87* | 97* | 56* | 76*
C[C@H]1CN([C@@H](C)CO)C(=O)c2cc(NC(=O)Cc3ccccc3)ccc2O[C@H]1CN(C)Cc1ccccc1 | 0 | 3 | 107 | 0 | 1 | 4 | / | / | / | / | /
Brc1ccc2[nH]c3c(NCc4ccccn4)ncnc3c2c1 | 0 | 6 | 98 | 83* | 64* | / | 38* | 22* | 88* | 3 | 79*
C[C@@H]1[C@H]2[C@@H](O[C@@H]3O[C@H](CO)[C@@H](O)[C@H](O)[C@H]3O)OC=C(C(=O)O)[C@H]2C[C@@H]1O | 0 | -5 | 104 | 0 | 13 | 2 | / | / | / | / | /
CCOc1cc(/C=C2\SC(=S)N(NS(=O)(=O)c3ccccc3)C2=O)ccc1O | 0 | 12 | 104 | 9.0* | 39* | -36 | 109* | 3 | 19* | 0 | 24*
Oc1ccc(C[C@@H]2CNCCN2CCc2cc(C(F)(F)F)cc(C(F)(F)F)c2)cc1 | 0 | 5 | 96 | -1 | 1 | 6 | / | / | / | / | /
Cn1c(O)c(/C=C2\C=Nc3ccccc32)sc1=Nc1ccc(C(=O)O)cc1 | 0 | / | 92 | 1 | -2 | 3 | / | / | / | / | /
Cc1nc2ccc(Cl)cc2[nH]1 | / | / | / | 0 | / | 3 | / | / | / | / | /
CN1CCc2nc(NC(=O)COc3ccc4ccccc4c3)sc2C1 | 0 | 2 | 103 | 0 | 2 | 2 | / | / | / | / | /

Assay outcomes (PubChem)
